B1: tRNA (parent)
chain: GUUCCGUUGGCGUAAUGGUAACGCGUCUCCCUCCUAAGGAGAAGACUGCGGGUUCGAGUCCCGUACGGAACG

This sample holds only a part of the variants without activity.

The series covers variants of B1. Nature of the series: yeast fitness relative to wild type (ratio to wild type); higher = fitter; tRNA-Arg(CCU), competitive growth, 37 C, YPD. The method in brief: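 A pool of Saccharomyces cerevisiae strains, each with a tRNA-Arg(CCU) gene variant at the native genomic locus, was competed in YPD at 37°C for 24 hours across six parallel replicates. The variants had been chemically synthesised at a 3% per-site mutation rate over 69 sites, and gene amplicons before and after competition were read by 100-nucleotide paired-end sequencing. Darwinian fitness relative to wild type rested on changes in genotype frequencies. Genotypes required ≥ 100 starting reads, and estimates < 0.5 were set to 0.5.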
Regarding C5G G58A G67C, the yeast fitness worked out at 0.687.
C5G G48C: the yeast fitness was 0.758.
Next, C5G G10C C22A U32C: no more than 0.5; C5G U8C A21C C33U U59G: no more than 0.5.
On to C5G G67C, for which the yeast fitness was found to be 0.99.
With C5G G67A, the yeast fitness was 0.86.
As to C5G G9C A42G C49U U54C, the yeast fitness turned out to be 0.533.
With C5G U13G C29U G50C U59A, the yeast fitness is no more than 0.5.
Next, C5G U13A A20G U35A A40G: no more than 0.5.
Take C5G U16A C31G A65U C66A: the yeast fitness was no more than 0.5.
In the case of C5G G18C C62A, the yeast fitness was no more than 0.5.
For C5G U19C U26A C55U, the yeast fitness is no more than 0.5.
Next, C5G U8C C60A G63A: no more than 0.5; C5G U7C: 0.787; C5G U8C G56A: 0.723.
The value for C5G U7G A15G was no more than 0.5.
On to C5G U13C A21C G67A, for which the yeast fitness is no more than 0.5.
The value for C5G U8C C30U U54A was no more than 0.5.
The value for C5G U26C A65U was 0.67; that for C5G U32C was 0.946.
Next, C5G G9C U28C C55U: no more than 0.5.
Regarding C5G U13G A36U U64G, the yeast fitness was no more than 0.5.
For the variant C5G G12C A20U C24G C33A C46A C55A, the yeast fitness is no more than 0.5.
As for C5G U16C, the yeast fitness was 0.722.
As to C5G G41C U54A, the yeast fitness was no more than 0.5.
In the case of C5G U26C C34G C55A A69U, the yeast fitness was no more than 0.5.
Next, C5G U7A A15C U28A: no more than 0.5; C5G G25C A37G: 0.504; C5G U19G A36U G56C A65C: no more than 0.5.
For the variant C5G U19A, the yeast fitness stood at 0.818.
Regarding C5G U19C, the yeast fitness is 0.997.
As to C5G G12C G18A C24U C29U A36G A45C A69C, the yeast fitness is no more than 0.5.
As for C5G U8C A14C C29A C31G U54A, the yeast fitness was no more than 0.5.
Regarding C5G U8C A15G G18C, the yeast fitness was no more than 0.5.
C5G U13G C24G: the yeast fitness is no more than 0.5.
Turning to C5G G17C G25A G51A, the yeast fitness was no more than 0.5.
Consider C5G G41C G67C, for which the yeast fitness was found to be 0.631.
C5G G44C: the yeast fitness came to 0.688.
On to C5G U13C C22G C29G A45C, for which the yeast fitness is no more than 0.5.
Regarding C5G G41A A42C G50C A70G, the yeast fitness was no more than 0.5.
For the variant C5G G12A A14G C30G A45G G52A, the yeast fitness was no more than 0.5.
In the case of C5G U8A A36U A42G G50A A57G, the yeast fitness was no more than 0.5.
Next, C5G G17C C49U C61A: no more than 0.5; C5G G17A A37C A65C: 0.588.
As for C5G G10A A40G A70G, the yeast fitness is no more than 0.5.
On to C5G U26A A40U G63C, for which the yeast fitness was no more than 0.5.
Take C5G G44C G67U: the yeast fitness came out at 1.02.
Consider C5G U16A A21C A37C G68A, for which the yeast fitness was no more than 0.5.
In the case of C5G G38C A69U, the yeast fitness was no more than 0.5.
Regarding C5G U7G A36U G41A C49G, the yeast fitness is no more than 0.5.
Regarding C5G G48A C49U A57G, the yeast fitness worked out at 0.624.
The value for C5G U19C U35A A43C A65C was no more than 0.5; that for C5G G48A C49G was 0.658; that for C5G U13A U19A C30U was 0.573.
In the case of C5G U32A C34U, the yeast fitness was no more than 0.5.
For the variant C5G G17C A70U, the yeast fitness was no more than 0.5.
As for C5G G17C C62U A65C, the yeast fitness was 0.52.
In the case of C5G U13C A20C U32G C46U, the yeast fitness was 0.703.
For C5G U26C G44A C62A, the yeast fitness was no more than 0.5.
On to C5G U28G G38C C62G, for which the yeast fitness is no more than 0.5.
In the case of C5G G48C C49U U54G C66A, the yeast fitness is 0.682.
Turning to C5G G25A C46U G50C C66U, the yeast fitness was no more than 0.5.
Consider C5G U7G U13A C30A A43C U53C, for which the yeast fitness is 0.876.
The value for C5G G25A A42C G68U was no more than 0.5; that for C5G U13C A70C was 0.579; that for C5G G23A U54A was no more than 0.5.
Regarding C5G U19G C22U U32C G56A A65C, the yeast fitness was no more than 0.5.
As for C5G G38A A43U G56A, the yeast fitness was no more than 0.5.
Next, C5G U7A C22U C30A C49G C55U: 0.552; C5G G68A: 0.716; C5G G68C: 0.826.
On to C5G U13C A43C, for which the yeast fitness was no more than 0.5.
For the variant C5G G17A G18A A57C, the yeast fitness worked out at 0.554.
On to C5G G39A U47G C49G C66U A69C, for which the yeast fitness was 0.57.
As for C5G G56A U59G, the yeast fitness is no more than 0.5.
The value for C5G G10C C31U A70G was no more than 0.5; that for C5G U28G G58C C62U G63C U64G was 0.628.
On to C5G U19A A20U G51C, for which the yeast fitness was no more than 0.5.
The value for C5G U26A A36C was no more than 0.5.
The value for C5G G56A C62G was 0.543; that for C5G G50C G51C G56A was no more than 0.5.
The value for C5G G23A G25C C49U was 0.544.
C5G G10C: the yeast fitness came out at 0.651.
C5G U7A A20C C60U A69U: the yeast fitness was determined as 0.546.
Next, C5G G25A U59G: 0.631.
Turning to C5G U13G G18C A21C C60G A65U C66U, the yeast fitness was no more than 0.5.
For the variant C5G U13G C27U G41A, the yeast fitness was determined as 0.541.
As for C5G G25A C62G, the yeast fitness turned out to be 0.648.
Next, C5G U13A C22G C27U C29G A40U U54C C61G: no more than 0.5; C5G G44C C49G A69U: no more than 0.5.
As to C5G U32A A57G, the yeast fitness came to 0.549.
As to C5G G12C, the yeast fitness is 0.816.
In the case of C5G G17A G38A A40G A69U, the yeast fitness was no more than 0.5.
With C5G U13A C31G G50A A65C, the yeast fitness is 0.58.
On to C5G U13A C31G G50A A65G, for which the yeast fitness is no more than 0.5.
As to C5G G52A G56C, the yeast fitness is no more than 0.5.
The value for C5G U8G A14G A43C G48A was 0.544; that for C5G U16A A21C A57C was 0.624.
With C5G U7C C30U G50C, the yeast fitness was no more than 0.5.
The value for C5G U7C U26G C60G was no more than 0.5; that for C5G U28C A70G was 0.641.
Take C5G U13A G23A G38A G48A C60A: the yeast fitness is no more than 0.5.
With C5G G17C A43U, the yeast fitness turned out to be 0.516.
On to C5G G23A C61A, for which the yeast fitness stood at 0.529.
Next, C5G G23A C61G: no more than 0.5.
The value for C5G G10C C30U G39C C55G was no more than 0.5; that for C5G G10C G68U was no more than 0.5; that for C5G G12A A36U A42U U59C A65C was no more than 0.5.
In the case of C5G U8C C11G C31G, the yeast fitness was no more than 0.5.
Take C5G G10C A37U G38A: the yeast fitness is no more than 0.5.
In the case of C5G G48C C49U, the yeast fitness was 0.622.
Next, C5G G56C A65C: 0.549; C5G G56C A65U: no more than 0.5.
Consider C5G U8C A36G A40C, for which the yeast fitness was determined as 0.55.
The value for C5G G23A was 0.668; that for C5G U13C A21C G63C A69C was no more than 0.5.
As for C5G U13C C46U, the yeast fitness was found to be 0.547.
For C5G G17C A42U G52A G67U, the yeast fitness was no more than 0.5.
Turning to C5G U19A C30G G39C U53C C55A, the yeast fitness was no more than 0.5.
As to C5G U13C C24U C49U, the yeast fitness is 0.526.
Take C5G G17A A20C C49G G51A: the yeast fitness is no more than 0.5.
As to C5G U7C C11G C31G, the yeast fitness was no more than 0.5.
For the variant C5G G17A C34A G39C A40C G56C C61G C62G G68C, the yeast fitness is no more than 0.5.
With C5G G9C C30G C66U, the yeast fitness was no more than 0.5.
Take C5G U19C G67C: the yeast fitness was 0.682.
Turning to C5G G17C C46U G68A, the yeast fitness is no more than 0.5.
Regarding C5G U8A U28C G51A A69C, the yeast fitness is no more than 0.5.
C5G U13C A43G G50C: the yeast fitness was found to be 0.566.
On to C5G G18C C31A G38U, for which the yeast fitness is no more than 0.5.
Take C5G G17C G38C G52A: the yeast fitness was no more than 0.5.
In the case of C5G U19A C24G C34A C55U, the yeast fitness came to 0.601.
As to C5G U32A C62G, the yeast fitness is no more than 0.5.
Regarding C5G U32A C62U, the yeast fitness was found to be 0.532.
Turning to C5G U26C U32A, the yeast fitness was found to be 0.604.
The value for C5G U28G was 0.699; that for C5G G25C G44A A69C was no more than 0.5.
The value for C5G G12A C46U was 0.572; that for C5G G44C C62U C66U A69C was 0.515.
With C5G G25C U47C, the yeast fitness amounted to 0.545.
Turning to C5G G10C U13G C31G U59A, the yeast fitness was no more than 0.5.
As to C5G G48C G67C, the yeast fitness stood at 0.573.
With C5G G51C U54A, the yeast fitness is no more than 0.5.
As for C5G U8C G12A U28A A65G, the yeast fitness is no more than 0.5.
As to C5G G12A G25A, the yeast fitness stood at 0.783.
Consider C5G G18A C27G C30U C31G, for which the yeast fitness is no more than 0.5.
Turning to C5G G10C G52A, the yeast fitness is no more than 0.5.
For the variant C5G G10C C29A U32A C46G A57C, the yeast fitness is no more than 0.5.
For C5G G9C A42G U54C U59C, the yeast fitness was no more than 0.5.
For C5G G17C A20C A21U C27U C33G G67A, the yeast fitness came to 0.595.
On to C5G U8C G10C G52A, for which the yeast fitness was no more than 0.5.
The value for C5G U7C A14U C24U C46G C62U C66U was no more than 0.5; that for C5G G23A A45U G52C was 0.626; that for C5G G48A G68C was 0.653.
On to C5G G9U A21C U54A A57G, for which the yeast fitness is no more than 0.5.
As to C5G U8C C27G C33G U35A C49U, the yeast fitness is no more than 0.5.
With C5G U16A G44A C46U A69C, the yeast fitness is no more than 0.5.
As for C5G G51U C55G A65C, the yeast fitness was no more than 0.5.
For the variant C5G G10C A15C C34U C55A, the yeast fitness is no more than 0.5.
Next, C5G G25A C46U G50C: 0.593.
The value for C5G G25A G68C was 0.69.
Regarding C5G G18A A20U C55G, the yeast fitness is no more than 0.5.
Turning to C5G U13A C22G C29G A40U C62U, the yeast fitness was no more than 0.5.
On to C5G G25A U28G G38C C62G C66U, for which the yeast fitness is no more than 0.5.
Take C5G G23C C33U A43C: the yeast fitness was no more than 0.5.
For C5G G51A G52A, the yeast fitness was no more than 0.5.
Take C5G U13A U19A C30U A70U: the yeast fitness is no more than 0.5.
In the case of C5G G10A G52A A70G, the yeast fitness was 0.564.

For the origin of these results see the RNAGym collection of RNA variant scans (doi:10.1126/science.aae0568).
